The text below walks through data of ChEMBL document CHEMBL1122785, “Synthesis and evaluation of a series of 2'-O-acyl derivatives of 9-beta-D-arabinofuranosyladenine as antiherpes agents” (J Med Chem, 1984).

The subject of data set [1] is Human alphaherpesvirus 1. As to the kind of experiment: virus rating as the measure of the activity against herpes simplex virus type 1(strain 377). The class given is functional.
The nature of data set [2]: Compound was evaluated for the octanol/water partition coefficient at 37 degree Celsius at 4.5 hour. Format: physicochemical. An outline of the steps:
(§1)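 Dilute aqueous solutions were equilibrated with 1-octanol at 37 °C. At each sampling interval the tubes were centrifuged. Aliquots of the octanol layer, then of the water layer, were diluted into methanol and stored at -20 °C for analysis.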

A short description of data set [3]: Solubility of 10 mg compound in aqueous buffer at pH 7.3 and 37 degree Celsius after 13.5 hr. The class given is physicochemical. Conditions: read-out: Concentration. An outline of the steps: (§2)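 Crystalline compound (stated amount) was agitated in 1 mL phosphate-buffered saline (NaH2PO4/NaCl, pH 7.3) at 37 °C. At each time point samples were centrifuged 5 min at 14000 rpm. Supernatant was diluted in mobile phase and quantified by HPLC against standards. Concentrations were corrected for prodrug decomposition.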

Data set [4] in a line: Solubility of 10 mg compound in aqueous buffer at pH 7.3 and 37 degree Celsius after 4.0 hr. Conditions: read-out: Concentration. Format: physicochemical. An outline of the steps: as §2
In data set [5] the test system is Human alphaherpesvirus 1. Briefly: In vitro activity against herpes simplex virus type 1(strain 377) and the minimum inhibitory concentration was determined. Format: functional.
Data set [6] can be described thus: Compound was evaluated for the octanol/water partition coefficient at 37 degree Celsius at 3.0 hr. Format: physicochemical. The method in brief:
as §1

Data set [7] can be described thus: Solubility of 10 mg compound in aqueous buffer at pH 7.3 and 37 degree Centigrade after 8.0 hr. Format: physicochemical. The conditions noted are these: read-out: Concentration. An outline of the steps: as §2
Data set [8] is described as follows: Compound was evaluated for the octanol/water partition coefficient at 37 degree Celsius at 24.5 hour. Format: physicochemical. The method in brief: as §1
Data set [9] can be described thus: Solubility of 20 mg compound in aqueous buffer at pH 7.3 and 37 degree Celsius after 4.0 hr. The class given is physicochemical. The conditions noted are these: read-out: Concentration. An outline of the steps:
as §2

Data set [10] is described as follows: Compound was evaluated for the octanol/water partition coefficient at 37 degree Celsius at 1.0hr. The class given is physicochemical. Conditions: 1 h. An outline of the steps:
as §1

The nature of data set [11]: Compound was evaluated for the octanol/water partition coefficient at 37 degree Celsius at 10.5 hour. The class given is physicochemical. The method in brief: as §1
Data set [12] is described as follows: Solubility of 20 mg compound in aqueous buffer at pH 7.3 and 37 degree Centigrade after 8.0 hr. The class given is physicochemical. The conditions noted are these: read-out: Concentration. An outline of the steps:
as §2

Data set [13] can be described thus: Solubility of 20 mg compound in aqueous buffer at pH 7.3 and 37 degree Celsius after 13.5 hr. The class given is physicochemical. Conditions: read-out: Concentration. The method in brief: as §2
Data set [14] can be described thus: Solubility of 150 mg compound in aqueous buffer at pH 7.3 and 37 degree Celsius after 8.0 hr. The class given is physicochemical. The conditions noted are these: read-out: Concentration. An outline of the steps: as §2
The nature of data set [15]: Solubility of 150 mg compound in aqueous buffer at pH 7.3 and 37 degree Celsius after 4.0 hr. Conditions: read-out: Concentration. Format: physicochemical. An outline of the steps: as §2
The subject of data set [16] is Human alphaherpesvirus 1. Briefly: Compound was evaluated for its activity against herpes simplex virus type 1(strain 377) and the minimum inhibitory concentration was determined. The class given is functional.

Converted amounts (≈) assume the structure as drawn.

Regarding `CCCC(=O)O[C@H]1C(n2cnc3c(N)ncnc32)O[C@H](CO)[C@@H]1O` (some centres undefined), the VR with Human alphaherpesvirus 1 [1] was 1.5. The Partition coefficient amounted to 0.969 in data set [2], 0.911 in [6] and 0.975 in data set [8]. Besides, in [3], the solubility at 13.5 h was 3.31 mg/mL (≈ 9.81 mM). For the same molecule, the solubility at 4 h in data set [4] turned out to be 3.38 mg/mL (≈ 10 mM). In addition, the MIC50 with Human alphaherpesvirus 1 [5] turned out to be 71.9 µg/mL (≈ 0.213 mM). Further, the solubility at 8 h in [7] is 3.54 mg/mL (≈ 10.5 mM).

With `CCCCC(=O)O[C@H]1C(n2cnc3c(N)ncnc32)O[C@H](CO)[C@@H]1O` (some centres undefined), the VR in the data set on Human alphaherpesvirus 1 [1] was found to be 2.6. Besides, the Partition coefficient in [2] is 2.2; in data set [6] it was 2.5; in [10], 2.5; in data set [11], 3; in data set [8] it was 2.8. The solubility at 4 h in data set [9] came out at 9.28 mg/mL (≈ 26.4 mM). Also, in the data set on Human alphaherpesvirus 1 [5], the MIC50 came to 56.8 µg/mL (≈ 0.162 mM). In data set [12], the solubility at 8 h is 10.8 mg/mL (≈ 30.7 mM). In addition, in [13], the solubility at 13.5 h came out at 11 mg/mL (≈ 31.3 mM).

As for `CCC(=O)O[C@H]1C(n2cnc3c(N)ncnc32)O[C@H](CO)[C@@H]1O` (some centres undefined), the VR in the data set on Human alphaherpesvirus 1 [1] came to 1.9. Moreover, the Partition coefficient is listed as 0.318 in [2]; 0.359 in [6]; 0.336 in data set [10]; 0.335 in data set [11]; 0.329 in [8]. For the same molecule, the solubility at 4 h in [9] was 11.1 mg/mL (≈ 34.3 mM). For the same molecule, the MIC50 with Human alphaherpesvirus 1 [5] came to 29.3 µg/mL (≈ 0.0906 mM). The solubility at 8 h in data set [12] is 11 mg/mL (≈ 34 mM). In addition, in data set [13], the solubility at 13.5 h turned out to be 13 mg/mL (≈ 40.2 mM).

`CC(=O)O[C@H]1C(n2cnc3c(N)ncnc32)O[C@H](CO)[C@@H]1O` (some centres undefined): the VR in the data set with Human alphaherpesvirus 1 [1] turned out to be 2.3. Besides, the Partition coefficient in [2] turned out to be 0.118; in data set [6], 0.134; in data set [10], 0.149; in data set [11], 0.127; in [8] it was 0.122. The MIC50 against Human alphaherpesvirus 1 [5] is 26.2 µg/mL (≈ 0.0847 mM). In addition, in [14], the solubility at 8 h amounted to 93.6 mg/mL (≈ 303 mM). The solubility at 4 h in data set [15] worked out at 93.6 mg/mL (≈ 303 mM).

The molecule `Nc1ncnc2c1ncn2[C@@H]1O[C@H](CO)[C@@H](O)[C@@H]1O` [VIDARABINE] displayed a VR in the data set with Human alphaherpesvirus 1 [1] of 2. Further, the MIC50 against Human alphaherpesvirus 1 [16] amounted to 9.5 µg/mL (≈ 0.0355 mM).
